Runt-SMMHC FRET = blocks binding of human RUNX1 Runt domain to CBFb-SMMHC; Q01196+Q13951; Cerulean-Runt/Venus-CBFb-SMMHC FRET ratio 530/480, 1 h; inhibition, % at 20 µM; 220,000 tested, 0.74% active;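 active = mean inhibition across duplicate retests at 20 µM reaching about 50%, limit read from the data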;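 note: inhibitors lower the FRET ratio by blocking Runt binding to CBFb-SMMHC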
Target sequence (Q01196 whole entry, looked up, the tested form may be a part): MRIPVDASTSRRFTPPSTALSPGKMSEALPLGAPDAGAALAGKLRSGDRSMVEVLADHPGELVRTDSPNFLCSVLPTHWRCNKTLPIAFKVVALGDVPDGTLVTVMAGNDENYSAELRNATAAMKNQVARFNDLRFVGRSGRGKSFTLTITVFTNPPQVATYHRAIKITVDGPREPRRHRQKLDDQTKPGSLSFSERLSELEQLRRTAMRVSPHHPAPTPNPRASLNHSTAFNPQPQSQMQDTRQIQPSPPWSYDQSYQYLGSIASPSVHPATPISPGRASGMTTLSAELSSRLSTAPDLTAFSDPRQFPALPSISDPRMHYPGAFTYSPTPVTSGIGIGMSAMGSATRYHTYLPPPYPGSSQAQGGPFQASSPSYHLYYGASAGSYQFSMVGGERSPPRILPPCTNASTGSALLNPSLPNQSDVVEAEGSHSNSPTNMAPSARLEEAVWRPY
Target sequence (Q13951 whole entry, looked up, the tested form may be a part): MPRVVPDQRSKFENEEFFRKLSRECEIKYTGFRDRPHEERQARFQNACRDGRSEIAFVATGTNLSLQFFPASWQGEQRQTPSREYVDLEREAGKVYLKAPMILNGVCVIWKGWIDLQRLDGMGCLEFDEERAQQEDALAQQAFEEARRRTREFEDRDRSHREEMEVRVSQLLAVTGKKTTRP
Hck-Nef inh = inhibitors of human Hck kinase activated by Nef. P08631. Recombinant Hck-YEEI plus Nef, Z-Lyte FRET kinase assay. inhibition, % at 20 µM. 220,000 tested, 0.68% active;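 active = Hck-Nef kinase inhibition above about 50%, limit read from the data; inactive = inhibition below that limit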
Runt-CBFb FRET = blocks binding of human RUNX1 Runt domain to CBFb; Cerulean-Runt/Venus-CBFb FRET ratio 530/480, 1 h; inhibition, % at 20 µM; 220,000 tested, 0.46% active;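 active = inhibition over about 50% at 20 µM in the single-dose screen, limit read from the data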
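Buffer or medium: Tris pH 7.5 buffer with BSA. Assay system: Cerulean-labeled Runt domain protein. Amount: each fluorescent fusion protein 100 nM. Read-out basis: loss of energy transfer signal. Incubation: 1 h compound exposure, room temperature. Probe or stimulus: Venus-CBFb binding partner, 100 nM. Detection: FRET, excitation 422 nm, emission at 530 and 480 nm.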
RanGTP-Impb inh = disruptors of Ran-importin-beta complex formation – biochemical, FRET, CFP-Ran, YFP-importin-beta, homogeneous, primary screen | cell-free CFP-Ran/YFP-importin-beta FRET ratio | inhibition, % (concentration not given with the values) | 300,000 tested, 1.1% active;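 active = more than half of the replicate wells show a fall in the fluorescence ratio signal beyond about 16%, limit read from the data, passing the limit was not always enough; inconclusive = exactly half of the replicate wells pass the set limit; inactive = fewer than half of replicates pass the limit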
TbHK1 inh = T. brucei hexokinase 1 inhibition. inhibition, % at 10 µM. 220,000 tested, 0.11% active. recombinant TbHK1, G6PDH-coupled NADH A340. AID 1430;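 active = inhibition of 50% or more in the single-dose primary screen; inactive = inhibition below 50%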
G6PDH ctr = Leuconostoc glucose-6-phosphate dehydrogenase inhibition, counter-screen; shares compounds with TbHK1 inh; purified G6PDH, NADH absorbance, 1 h; inhibition, % at 10 µM; 210 tested, 7% active; AID 2516;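 active = at least 50% inhibition in the glucose-6-phosphate dehydrogenase coupled counterscreen; inconclusive = no clear call, values can overlap the other calls; inactive = inhibition below 50%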
TbHK1 confirm = T. brucei hexokinase 1 inhibition, rescreen; inhibition, % at 10 µM; shares compounds with TbHK1 inh; recombinant TbHK1, G6PDH-coupled NADH A340 absorbance; 210 tested, 10% active; AID 2560;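 active = inhibition of at least 50% in both of the two screening runs; inconclusive = at least 50% in one run, below 50% in the other; inactive = inhibition below 50% in both runs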
Numbers stand for hits; - = inactive; ? = inconclusive; . = not tested or not shown. In the library only some 1.9% were active in any assay of this set; here they are far more common.

SMILES	Runt-SMMHC FRET	Hck-Nef inh	Runt-CBFb FRET	RanGTP-Impb inh	TbHK1 inh	G6PDH ctr	TbHK1 confirm
CC(NC(=O)CNC(=O)OCc1ccccc1)C(=O)N1CC(O)CC1C(=O)OCc1ccccc1 (stereo not drawn)	-	-	-	-	51	-	-
NC(Cc1cccc2nsnc12)C(=O)O (stereo not drawn)	-	-	-	-	58	-	-
Cc1nc2cc(C)c(C)cc2s1	-	-	-	-	-	.	.
CCC1Sc2ccc(S(=O)(=O)CCC(=O)Nc3cc(C)ccn3)cc2NC1=O (stereo not drawn)	.	.	.	-	.	.	.
Cc1ccc2oc(=O)c3cc(C(=O)NCCCN4CCCCCC4)sc3c2c1	.	.	.	-	.	.	.
O=C(NC(=S)NNS(=O)(=O)c1ccccc1)c1ccc([N+](=O)[O-])cc1	-	-	-	-	75.7	-	-
CS(=O)(=O)CC(=O)Nc1ccc2nc3n(c(=O)c2c1)CCCCC3	-	-	-	-	-	.	.
C=CCOc1ccccc1C1C2=C(CC(C)(C)CC2=O)Nc2c1c(=O)n(C)c(=O)n2C (stereo not drawn)	-	-	-	-	-	.	.
COc1ccc(/C=N/NC(=O)c2nnn(-c3nonc3N)c2-c2cccs2)cc1OC	.	.	.	-	.	.	.
CCc1cc2c(CN(C)Cc3ccccc3F)cc(=O)oc2cc1O	.	.	.	54	.	.	.
O=C(NC(=S)NNS(=O)(=O)c1ccccc1)c1ccccc1[N+](=O)[O-]	-	-	-	-	65	-	-
c1ccc(-c2cnc(-c3ccccc3)nc2)cc1	-	-	-	-	59	-	-
N=c1c(C(=O)NCc2ccc3c(c2)OCO3)cc2c(=O)n3ccccc3nc2n1CC1CCCO1 (stereo not drawn)	.	.	.	-	.	.	.
OCCCNc1nc(-c2ccccc2)c2cc(Br)ccc2n1	.	.	.	32.6	.	.	.
O=C(CN1CCN(Cc2ccccc2)CC1)N1CCCc2c1c(=O)oc1ccc(O)cc21	-	-	-	-	54	-	-
CCC1=[N+](CC(=O)c2ccc(C)cc2)CCn2c(C)ccc21	-	-	-	44	-	.	.
COc1ccc(C2C3=C(CC(C)(C)CC3=O)Nc3cc4c(cc32)OCO4)cc1 (stereo not drawn)	-	-	-	-	-	.	.
Nc1cc(=O)[nH]c(=O)n1CCc1ccccc1	.	.	.	-	.	.	.
CCCCC1=CC2=C(c3ccco3)C(=O)C(C)(OC(=O)c3ccc(OC)cc3)C(=O)C2=CN1C1CCCC1 (stereo not drawn)	.	.	.	-	.	.	.
O=C(NCCCn1cccn1)C1CCC(=O)N(CCc2ccccc2)C1 (stereo not drawn)	.	.	.	-	.	.	.
CC(=O)Nc1ccc(NC(=O)C2CC(=O)N(c3cccc(C)c3C)C2)cc1 (stereo not drawn)	-	-	-	-	51	-	-
CN(C)S(=O)(=O)c1cccc(NC(=S)NN=C(Cc2ccccc2)Cc2ccccc2)c1	-	-	-	-	51	-	-
CC1CCOC2(O1)C(=O)Nc1ccccc12 (stereo not drawn)	-	-	-	-	-	.	.
O=C(O)COc1ccccc1C(Nc1ccccn1)c1cc(Cl)c2cccnc2c1O (stereo not drawn)	-	-	-	-	76	-	-
CCOc1cc(-c2cc(-c3ccccc3)nc(N)c2C#N)ccc1O	-	-	-	-	-	.	.
SMILES	Runt-SMMHC FRET	Hck-Nef inh	Runt-CBFb FRET	RanGTP-Impb inh	TbHK1 inh	G6PDH ctr	TbHK1 confirm
C=CCn1c(N)c(C(=O)Nc2ccccc2)c2nc3ccccc3nc21	-	-	-	18	-	.	.
CC(C)C[C@H](NC(=O)OC(C)(C)C)C(=O)N/N=C/C1=Cc2ccccc2OC1C (stereo partly drawn)	-	-	-	-	-	.	.
O=C(COC(=O)CCCN1C(=O)c2cccc3cccc(c23)C1=O)Nc1cccc(Br)c1	-	-	-	-	-	.	.
O=C(O)CSc1cc(C(=O)c2cc(F)ccc2O)cn2c(=O)c3c(-c4ccccc4)csc3nc12	-	52	-	-	-	.	.
Cc1ccc(S(=O)(=O)NCCC(=O)Nc2ccncc2)cc1C	.	.	.	-	.	.	.
CCS(=O)(=O)Nc1cccc(-c2nc3cccnc3s2)c1	-	-	-	-	-	.	.
Oc1c(C=Nc2cccc3cccnc23)sc2ccccc12	-	-	-	39	-	.	.
NC(=S)c1cc2ccc(O)cc2oc1=O	82	-	-	147	85	109	80
COc1ccc(NC(=O)c2cccs2)cc1	-	-	-	?	-	.	.
COc1ccc(NC(=O)C2CC(=O)N(c3cccc(C)c3C)C2)cc1 (stereo not drawn)	-	-	-	-	56	-	-
Cc1cc2oc(=O)cc(CN(C)Cc3cccc(F)c3)c2cc1C	.	.	.	-	.	.	.
COc1cc(/C=C(\CC(=O)O)c2nc3ccccc3s2)cc(OC)c1O	-	-	-	-	-	.	.
O=C1C(=O)N(CCCN2CCOCC2)C(c2ccc([N+](=O)[O-])cc2)/C1=C(/O)c1ccc2c(c1)OCO2 (stereo not drawn)	.	.	.	-	.	.	.
OCCC1CN(Cc2nc3ccccc3[nH]2)CCN1C1CCCC1 (stereo not drawn)	-	-	-	-	-	.	.
OCCN1CCN(Cc2cc(Cl)c3cccnc3c2O)CC1	-	-	-	40	-	.	.
CC(C)c1[nH]nc2c1C(c1cccnc1)C(C#N)=C(N)O2 (stereo not drawn)	-	-	-	-	52	-	-
Cc1cc2nc3ccc(=[N+](C)C)cc-3sc2cc1N	-	-	-	-	66	126	77
CC(C)Cn1nc(NC(=O)C(C)(C)C)c2cc3ccccc3nc21	-	-	-	-	-	.	.
S=C(Nc1cccc(Cl)c1)N(CCCN1CCCC1)Cc1cccn1Cc1ccc(Cl)cc1	-	-	-	-	51	-	-
CC1(C)Cc2ccccc2C(/C(=N\Nc2cccc(Cl)c2)C(N)=O)=N1	-	-	-	-	-	.	.
CCc1nnc(NC(=O)C(C)C)s1	-	-	-	-	-	.	.
Cc1ccc(-n2c(=O)c(C#N)cc3c(=O)n4cccc(C)c4nc32)cc1	58.7	67.1	122.2	92.6	-	.	.
CCOC(=O)NC(NC(=O)OCC)C(=O)c1ccccc1	-	-	-	-	65	-	-
Cc1ccc(CNC(=O)C2CNc3cc(C)ccc3O2)cc1 (stereo not drawn)	-	-	-	-	58	-	-
O=C(CCNC(=O)c1ccco1)Nc1ccc(Cl)cc1F	.	.	.	-	.	.	.
Cc1cc(C(=O)NNS(=O)(=O)c2ccc(C(C)(C)C)cc2)nn1C(C)(C)C	-	-	-	-	52	-	-
CC(C)N(C(=O)c1ccc(C(=O)Nc2ccc([N+](=O)[O-])cc2)cc1)C(C)C	-	-	-	-	56	-	-
CNCC(=O)N(CC(C)C)c1c(N)n(CC(C)C)c(=O)[nH]c1=O	55.9	-	-	-	-	.	.

Screening data: PubChem BioAssay, several laboratories
